Data: ChEMBL document CHEMBL1130425, “An orally bioavailable pyrrolinone inhibitor of HIV-1 protease: computational analysis and X-ray crystal structure of the enzyme complex” (J Med Chem, 1997)

How the values were obtained:
[1] = molecular target: Human immunodeficiency virus type 1 protease (Human immunodeficiency virus 1, UniProt Q72874); test: Inhibition of HIV-1 protease
[2] = Ratio of CIC95 to IC50 values
Procedure, shortened: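 Ratio computed by dividing the cellular antiviral CIC95 by the IC50 from the purified HIV-1 protease inhibition assay, both in nM.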

[3] = molecular target: Human immunodeficiency virus type 1 protease (Human immunodeficiency virus 1) (UniProt Q72874); test: Cellular antiviral activity against HIV-1 Protease

| IC50 [1] [nM] | Ratio [2] | IC95 [3] [nM] | SMILES |
| --- | --- | --- | --- |
| 0.03 | 100 | 3 | O=C(N[C@@H](Cc1ccccc1)[C@@H](O)C[C@@H](Cc1ccccc1)C(=O)NC1c2ccccc2C[C@H]1O)OC1CCOC1 (single isomer, unassigned) |
| 11.9 | – | 800 | CC(C)(C)OC(=O)N[C@@H](Cc1ccccc1)[C@@H](O)C[C@]1(Cc2ccccc2)N=CC(C2c3ccccc3C[C@H]2O)=C1O (some centres undefined) |
| 86 | – | – | CC(C)(C)OC(=O)N[C@@H](Cc1ccccc1)[C@@H](O)CC1(Cc2ccccc2)CCN(C2c3ccccc3C[C@H]2O)C1=O (single isomer, unassigned) |

The next lines start with the compound.

| SMILES | IC50 [1] [nM] | Ratio [2] | IC95 [3] [nM] |
| --- | --- | --- | --- |
| CC(C)(C)OC(=O)N[C@@H](Cc1ccccc1)[C@@H](O)C[C@]1(Cc2ccc(O)cc2)N=CC(C2c3ccccc3C[C@H]2O)=C1O (some centres undefined) | 6 | – | – |
| CN(C(=O)[C@H](Cc1ccccc1)C[C@H](O)[C@H](Cc1ccccc1)NC(=O)OC(C)(C)C)C1c2ccccc2C[C@H]1O (single isomer, unassigned) | 186 | – | – |
| CC(C)C[C@H](NC(=O)[C@H](Cc1ccccc1)C[C@H](O)[C@H](Cc1ccccc1)NC(=O)OC(C)(C)C)C(=O)N[C@@H](Cc1ccccc1)C(N)=O | – | 10000 | – |
| O=C(N[C@@H](Cc1ccccc1)[C@@H](O)C[C@]1(Cc2ccccc2)N=CC(C2c3ccccc3C[C@H]2O)=C1O)O[C@H]1CCOC1 (some centres undefined) | 2 | – | 100 |
| CC(C)(C)NC(=O)[C@@H]1CN(Cc2cccnc2)CCN1C[C@@H](O)C[C@@H](Cc1ccccc1)C(=O)NC1c2ccccc2C[C@H]1O (single isomer, unassigned) | – | – | 25 |
| CC(C)(C)OC(=O)N[C@@H](Cc1ccccc1)[C@@H](O)C[C@@H](Cc1ccccc1)C(=O)NC1c2ccccc2C[C@H]1O (single isomer, unassigned) | – | 1330 | – |
| CC(C)(C)OC(=O)N[C@@H](Cc1ccccc1)[C@@H](O)C[C@@](C)(Cc1ccccc1)C(=O)NC1c2ccccc2C[C@H]1O (single isomer, unassigned) | 7 | – | – |
